Assay results from ChEMBL document CHEMBL1806488, “Design, synthesis and biological evaluation of 2'-deoxy-2',2'-difluoro-5-halouridine phosphoramidate ProTides” (Bioorg Med Chem, 2011).

Tests used:
Human alphaherpesvirus 3 [1] = experiment: Antiviral activity against Varicella-zoster virus OKA expressing thymidine kinase infected in human HEL cells assessed as reduction in the virus plaque formation; format: functional, cell-based; conditions: Human alphaherpesvirus 3, strain Oka vaccine
Human alphaherpesvirus 3 [2] = experiment: Antiviral activity against Varicella-zoster virus YS expressing thymidine kinase infected in human HEL cells assessed as reduction in the virus plaque formation; format: functional, organism-based; conditions: Human alphaherpesvirus 3, YS
Human alphaherpesvirus 1 [3] = experiment: Antiviral activity against acyclovir-resistant TK-deficient Herpes simplex virus-1 KOS infected in human HEL cells assessed as inhibition of virus-induced cytopathic effect after 4 days by microscopic analysis; format: functional, organism-based; conditions: Human alphaherpesvirus 1, KOS, 96 h
Thymidine kinase [4] = molecular target: T1, Thymidine kinase (Feline herpesvirus 1, UniProt P13159); experiment: Inhibition of Feline herpesvirus thymidine kinase assessed as phosphorylation of 1 uM [methyl-3H]dThd after 30 mins by scintillation counting; design: species or system Felid alphaherpesvirus 1
T1 sequence (P13159 whole entry): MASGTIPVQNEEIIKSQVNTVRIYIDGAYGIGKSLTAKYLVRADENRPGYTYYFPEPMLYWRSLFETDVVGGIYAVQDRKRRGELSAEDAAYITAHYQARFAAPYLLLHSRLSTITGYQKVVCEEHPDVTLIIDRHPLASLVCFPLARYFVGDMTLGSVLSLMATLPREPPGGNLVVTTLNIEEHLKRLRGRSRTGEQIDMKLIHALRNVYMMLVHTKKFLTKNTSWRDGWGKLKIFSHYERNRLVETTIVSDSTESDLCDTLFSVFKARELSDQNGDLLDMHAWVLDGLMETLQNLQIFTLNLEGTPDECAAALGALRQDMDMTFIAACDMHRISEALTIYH

Thymidine kinase [5] = molecular target: T2, Thymidine kinase (Human alphaherpesvirus 1, UniProt Q9QNF7); experiment: Inhibition of Herpes simplex virus-1 thymidine kinase-mediated phosphorylation of [methyl-3H]dThd at 1 uM after 30 mins by scintillation counting
T2 sequence (Q9QNF7 whole entry): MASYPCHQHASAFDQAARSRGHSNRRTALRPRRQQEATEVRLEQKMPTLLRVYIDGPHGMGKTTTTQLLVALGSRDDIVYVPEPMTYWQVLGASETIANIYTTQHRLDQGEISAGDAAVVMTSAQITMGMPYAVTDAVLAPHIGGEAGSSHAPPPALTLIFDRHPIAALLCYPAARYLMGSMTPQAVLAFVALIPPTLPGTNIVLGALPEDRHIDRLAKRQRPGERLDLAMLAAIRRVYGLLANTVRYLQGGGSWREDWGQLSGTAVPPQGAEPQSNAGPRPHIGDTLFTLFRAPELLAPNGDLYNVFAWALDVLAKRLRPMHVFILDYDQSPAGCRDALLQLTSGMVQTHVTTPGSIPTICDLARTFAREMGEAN

Human betaherpesvirus 5 [6] = experiment: Antiviral activity against Human cytomegalovirus AD-169 infected in human HEL cells assessed as reduction in the virus plaque formation; format: functional, organism-based; conditions: Human betaherpesvirus 5, AD169, HEL
Method in brief: (§1)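 HEL cells were infected with 100 PFU of HCMV (AD-169 or Davis) in the presence of compound.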

HEL = experiment: Cytotoxicity against human HEL cells by colorimetric formazan-based MTS assay; format: cell-based
Human alphaherpesvirus 3 [7] = experiment: Antiviral activity against thymidine kinase-deficient Varicella-zoster virus YS/R infected in human HEL cells assessed as reduction in the virus plaque formation; format: functional, organism-based; conditions: Human alphaherpesvirus 3, YS/R
HeLa = experiment: Antiproliferation activity against human HeLa cells after 3 days by coulter counter; format: cell-based; conditions: 72 h
Method in brief: (§2)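 L1210, FM3A, CEM or HeLa cells at 300,000–500,000 cells/mL were mixed 1:1 with compound dilutions. Incubation at 37 °C lasted 2 days (L1210, FM3A) or 3 days (CEM, HeLa), after which cells were counted with a Coulter counter.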

[8] = Cytotoxicity against human HEL cells assessed as alteration of normal cell morphology by microscopic analysis; format: cell-based
Method in brief: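 Uninfected HEL cells were examined under the microscope. The minimum cytotoxic concentration is the lowest concentration causing a detectable alteration of normal cell morphology.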

Human betaherpesvirus 5 [9] = experiment: Antiviral activity against Human cytomegalovirus Davis infected in human HEL cells assessed as reduction in the virus plaque formation; format: functional, organism-based; conditions: Human betaherpesvirus 5, Davis; method in brief: as §1
Vaccinia virus = experiment: Antiviral activity against Vaccinia virus infected in human HEL cells assessed as inhibition of virus-induced cytopathic effect after 4 days by microscopic analysis; format: functional, organism-based; conditions: Orthopoxvirus vaccinia, 96 h
Felid alphaherpesvirus 1 = experiment: Antiviral activity against Feline herpesvirus infected in cat CRFK cells assessed as inhibition of virus-induced cytopathic effect after 4 days by microscopic analysis; format: functional, organism-based; conditions: Felid alphaherpesvirus 1, CRFK, 96 h
Method in brief: (§3)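 Confluent monolayers (CRFK for feline herpes virus; HEL for HSV-2 G) were inoculated with 100 CCID50 of virus in the presence of compound at 200, 40, 8, … μM. Cytopathicity was scored once it was complete in untreated infected controls.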

[10] = Cytotoxicity against cat CRFK cells by colorimetric formazan-based MTS assay; format: cell-based, Felis catus
Human alphaherpesvirus 3 [11] = experiment: Antiviral activity against thymidine kinase-deficient Varicella-zoster virus 07-1 infected in human HEL cells assessed as reduction in the virus plaque formation; format: functional, organism-based; conditions: Human alphaherpesvirus 3, 07-1, HEL
FM3A = experiment: Antiproliferation activity against mouse FM3A cells after 2 days by coulter counter; format: cell-based; conditions: 48 h; method in brief: as §2
Human alphaherpesvirus 2 = experiment: Antiviral activity against Herpes simplex virus-2 G infected in human HEL cells assessed as inhibition of virus-induced cytopathic effect after 4 days by microscopic analysis; format: functional, organism-based; conditions: Human alphaherpesvirus 2, strain G, 96 h; method in brief: as §3
L1210 = experiment: Antiproliferation activity against mouse L1210 cells after 2 days by coulter counter; format: cell-based; conditions: L1210, 48 h; method in brief: as §2
Human alphaherpesvirus 1 [12] = experiment: Antiviral activity against Herpes simplex virus 1 KOS infected in human HEL cells assessed as inhibition of virus-induced cytopathic effect after 4 days by microscopic analysis; format: functional, organism-based; conditions: Human alphaherpesvirus 1, KOS, 96 h
[13] = Inhibition of Varicella-zoster virus thymidine kinase-mediated phosphorylation of [methyl-3H]dThd at 1 uM after 30 mins by scintillation counting; design: species or system Human alphaherpesvirus 3
CCRF-CEM = experiment: Antiproliferation activity against human CEM cells after 3 days by coulter counter; format: cell-based; conditions: 72 h; method in brief: as §2

Compound | EC50 (Human alphaherpesvirus 3 [1]) [µM] | EC50 (Human alphaherpesvirus 3 [2]) [µM] | EC50 (Human alphaherpesvirus 1 [3]) [µM] | EC50 (Human betaherpesvirus 5 [6]) [µM] | CC50 (HEL) [µM] | EC50 (Human alphaherpesvirus 3 [7]) [µM] | IC50 (HeLa) [µM] | MCC [8] [µM] | EC50 (Human betaherpesvirus 5 [9]) [µM] | EC50 (Vaccinia virus) [µM] | EC50 (Felid alphaherpesvirus 1) [µM] | CC50 ([10]; crfk) [µM] | EC50 (Human alphaherpesvirus 3 [11]) [µM] | IC50 (FM3A) [µM] | EC50 (Human alphaherpesvirus 2) [µM] | IC50 (L1210) [µM] | EC50 (Human alphaherpesvirus 1 [12]) [µM] | IC50 (CCRF-CEM) [µM] | other results
Cc1cn([C@@H]2O[C@H](CO)[C@@H](O)C2(F)F)c(=O)[nH]c1=O | 5.8 | 10 | 20 | > 50 | 100 | > 50 | > 500 | > 50 | > 50 | ≥ 100 | > 100 | > 100 | > 50 | > 500 | 39 | > 500 | 12 | > 500 | IC50 (Thymidine kinase [4]): 85 µM; IC50 (Thymidine kinase [5]): 2.8 µM; IC50 [13]: 21 µM
COC(=O)[C@H](C)NP(=O)(OC[C@H]1O[C@@H](n2cc(I)c(=O)[nH]c2=O)C(F)(F)[C@@H]1O)Oc1ccccc1 (stereo partly specified) | > 50 | – | > 100 | > 50 | 51 | – | 126 | > 50 | > 50 | > 100 | 28 | > 100 | > 50 | 258 | > 100 | 226 | > 100 | 176 | –
C[C@H](NP(=O)(OC[C@H]1O[C@@H](n2cc(I)c(=O)[nH]c2=O)C(F)(F)[C@@H]1O)Oc1cccc2ccccc12)C(=O)OCc1ccccc1 (stereo partly specified) | 8.5 | – | > 20 | > 50 | 49 | – | 29 | > 50 | > 50 | > 20 | > 20 | 36 | 37 | – | > 20 | 23 | > 20 | 21 | –
Nc1ccn(C[C@@H](CO)OCP(=O)(O)O)c(=O)n1 [CIDOFOVIR] | – | – | – | – | – | – | – | > 250 | – | 10 | 1.3 | – | – | – | – | – | – | – | CC50 ([10]; CRFK cells): > 100 µM
C[C@H](NP(=O)(OC[C@H]1O[C@@H](n2cc(Cl)c(=O)[nH]c2=O)C(F)(F)[C@@H]1O)Oc1ccccc1)C(=O)OCc1ccccc1 (stereo partly specified) | > 50 | – | > 100 | > 50 | ≥ 100 | – | 200 | > 50 | > 50 | > 100 | > 100 | > 100 | > 50 | 226 | > 100 | 175 | > 100 | 196 | –
C[C@H](NP(=O)(OC[C@H]1O[C@@H](n2cc(I)c(=O)[nH]c2=O)C(F)(F)[C@@H]1O)Oc1ccccc1)C(=O)OCc1ccccc1 (stereo partly specified) | – | – | ≥ 100 | – | – | – | – | > 100 | – | 58 | 4.4 | ≥ 70 | – | – | 50 | – | 27 | – | –
Nc1nc2c(ncn2COC(CO)CO)c(=O)[nH]1 [GANCICLOVIR] | – | – | – | – | – | – | – | > 100 | – | > 100 | – | – | – | – | – | – | – | – | –
O=c1[nH]c(=O)n([C@H]2C[C@H](O)[C@@H](CO)O2)cc1/C=C/Br [BRIVUDINE] | 0.03 | – | – | – | 512 | > 150 | – | ≥ 250 | – | 10 | 30 | > 100 | ≥ 60 | – | – | – | – | – | –
O=c1[nH]c(=O)n([C@@H]2O[C@H](CO)[C@@H](O)C2(F)F)cc1Cl | ≥ 50 | > 50 | 78 | > 50 | > 100 | > 50 | ≥ 500 | > 50 | > 50 | > 100 | 13 | > 100 | > 50 | > 500 | ≥ 100 | > 500 | 33 | > 500 | IC50 (Thymidine kinase [4]): 93 µM; IC50 (Thymidine kinase [5]): 22 µM; IC50 [13]: 35 µM
COC(=O)[C@H](C)NP(=O)(OC[C@H]1O[C@@H](n2cc(I)c(=O)[nH]c2=O)C(F)(F)[C@@H]1O)Oc1cccc2ccccc12 (stereo partly specified) | 25 | 29 | > 100 | > 50 | ≥ 100 | > 50 | 133 | > 50 | > 50 | > 100 | > 20 | 92 | > 50 | 46 | > 100 | 134 | > 100 | 60 | –
O=c1[nH]c(=O)n([C@@H]2O[C@H](CO)[C@@H](O)C2(F)F)cc1I | 9.1 | 13 | 20 | > 50 | > 100 | > 50 | 230 | > 50 | > 50 | > 100 | 1.2 | > 100 | > 50 | 409 | 64 | 302 | 16 | 154 | IC50 (Thymidine kinase [4]): 38 µM; IC50 (Thymidine kinase [5]): 3.5 µM; IC50 [13]: 19 µM
C[C@H](NP(=O)(OC[C@H]1O[C@@H](n2cc(Br)c(=O)[nH]c2=O)C(F)(F)[C@@H]1O)Oc1ccccc1)C(=O)OCc1ccccc1 (stereo partly specified) | 39 | – | > 100 | > 50 | ≥ 50 | – | 148 | > 50 | > 50 | > 100 | 11.6 | > 100 | > 50 | 91 | > 100 | 50 | > 100 | 104 | –
Nc1nc2c(ncn2COCCO)c(=O)[nH]1 [ACYCLOVIR] | – | – | – | – | > 400 | – | – | > 250 | – | > 250 | 1 | – | – | – | – | – | – | – | CC50 ([10]; CRFK cells): > 100 µM
O=c1[nH]c(=O)n([C@@H]2O[C@H](CO)[C@@H](O)C2(F)F)cc1Br | 11 | 23 | 73 | > 50 | > 100 | > 50 | 458 | > 50 | > 50 | > 100 | 2.4 | > 100 | > 50 | > 500 | > 100 | > 500 | 15 | > 500 | IC50 (Thymidine kinase [4]): 34 µM; IC50 (Thymidine kinase [5]): 7.5 µM; IC50 [13]: 26 µM
